How the values were obtained:
DC3F/AD [1] = test: In vitro activity in DC-3F/AD cell line Ratio of IC50(actinomycin D alone) / IC50(actinomycin D + modulator) at a concentration of 10 uM
KB [2] = test: Increase in adriamycin uptake in modulator-treated cells relative to untreated KB-A1 cells at a concentration of 5 uM; type: functional, Homo sapiens
Summary of the method: (§1)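 DC-3F/AD or KB-A1 cells (5 × 10⁶/mL) were incubated at 37 °C for 5 h with 50 μM adriamycin plus modulator (2.5–10 μM range). ADR fluorescence of 10 000 cells was read by flow cytometry at 4 °C with 488 nm argon-laser excitation. The value is the increase in mean fluorescence of treated cells over untreated cells.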

DC3F/AD [3] = test: In vitro activity in DC-3F/AD cell line(Ratio of IC50(actinomycin D alone) / IC50(actinomycin D + modulator) at a concentration of 5 uM
DC3F/AD [4] = test: (§2) Increase in adriamycin uptake in modulator-treated cells relative to untreated cells at a concentration of 5 uM; type: functional, Cricetulus griseus
Summary of the method: as §1

Cricetinae gen. sp. [5] = test: (§3) Percent of cell viability remaining after incubating the cells with the modulator alone at a concentration of 10 uM; type: functional, Cricetulus griseus
Summary of the method: (§4)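 Cells were grown with modulator alone for 4 days under the same conditions as the chemosensitivity assay, and read by MTT. Viability = (absorbance with modulator/absorbance of control cells) × 100. "tox" marks viability below 25%.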

DC3F/AD [6] = test: Increase in adriamycin uptake in modulator-treated cells relative to untreated cells at a concentration of 10 uM; type: functional, Cricetulus griseus
Summary of the method: as §1

DC3F/AD [7] = test: Percent of cell viability remaining after incubating the cells with the modulator alone a concentration of 5 uM; type: functional, Cricetulus griseus
Summary of the method: as §4

KB [8] = test: Percent of cell viability remaining after incubating the cells with the modulator alone; type: functional, Homo sapiens; set-up: concentration or dose not given beside the values
Summary of the method: as §4

KB [9] = test: Compound was evaluated for the in vitro activity in KB-A1 cell line. Activity expressed as fold reversion (Ratio of IC50(adriamycin alone) / IC50(adriamycin + modulator) at a concentration of 5 uM; type: functional, Homo sapiens
Summary of the method: (§5)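 Human epidermoid KB-A1 cells (Pgp-overexpressing) were grown in RPMI 1640 with 10% FCS and 10 mM HEPES (pH 7.4). They were exposed for 4 days to adriamycin (nine graded concentrations, in triplicate) with or without 5 μM modulator. IC50 was read by the MTT assay. Fold reversion = IC50(ADR alone)/IC50(ADR + modulator).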

P388 [10] = test: Antitumor activity of vincristine against P388 leukemia cell line in mice at a dose of 50 mg/kg.; type: functional, Mus musculus
DC3F/AD [11] = test: as §3; type: functional, Cricetulus griseus
Summary of the method: as §4

P388 [12] = test: Antitumor activity of vincristine against P388 leukemia cell line in mice at a dose of 100 mg/kg.; type: functional, Mus musculus
KB [13] = test: In vitro activity in KB-A1 cell line activity expressed as fold reversion (Ratio of IC50(adriamycin alone) / IC50(adriamycin + modulator) at a concentration of 5 uM; type: functional, Homo sapiens
Summary of the method: as §5

KB [14] = test: Compound was evaluated for the in vitro activity in KB-A1 cell line)Activity expressed as fold reversion (Ratio of IC50(adriamycin alone) / IC50(adriamycin + modulator) at a concentration of 5 uM; type: functional, Homo sapiens
Summary of the method: as §5

DC3F/AD [15] = test: Percent of cell viability remaining after incubating with a 10 uM concentration; type: functional, Cricetulus griseus
Summary of the method: as §4

Cricetinae gen. sp. [16] = test: Compound was evaluated for in vitro activity in DC-3F/AD cell line(Ratio of IC50(actinomycin D alone) / IC50(actinomycin D + modulator) at a concentration of 5 uM
DC3F/AD [17] = test: Percent of cell viability remaining after incubating the cells with the modulator alone at a concentration of 5 uM; type: functional, Cricetulus griseus
Summary of the method: as §4

DC3F/AD [18] = test: Compound was evaluated for in vitro activity in DC-3F/AD cell line (Ratio of IC50(actinomycin D alone) / IC50(actinomycin D + modulator) at a concentration of 5 uM
P388 [19] = test: Antitumor activity of vincristine against P388 leukemia cell line in mice at a dose of 50 mg/kg; type: functional, Mus musculus
P388 [20] = test: Antitumor activity of vincristine against P388 leukemia cell line in mice at a dose of 100 mg/kg; type: functional, Mus musculus
KB [21] = test: as §2; type: functional, Homo sapiens
Summary of the method: as §1

P388/VCR [22] = test: Antitumor activity of vincristine against P388/VCR leukemia in mice at a dose of 50 mg/kg.; type: functional, Mus musculus
P388/VCR [23] = test: Antitumor activity of vincristine against P388/VCR leukemia in mice at a dose of 100 mg/kg.; type: functional, Mus musculus
P388/VCR [24] = test: Antitumor activity of vincristine against P388/VCR leukemia in mice at a dose of 50 mg/kg; type: functional, Mus musculus
P388/VCR [25] = test: Antitumor activity of vincristine against P388/VCR leukemia in mice at a dose of 100 mg/kg; type: functional, Mus musculus

| SMILES | Fold reversion (DC3F/AD [1]) | Increase (KB [2]) | Fold reversion (DC3F/AD [3]) | Increase (DC3F/AD [4]) | Increase (DC3F/AD [6]) | Viability (DC3F/AD [7]) | Viability (KB [8]) | Fold reversion (KB [9]) | T/C (P388 [12]) | Fold reversion (KB [13]) | Viability (DC3F/AD [15]) | also measured |
| --- | --- | --- | --- | --- | --- | --- | --- | --- | --- | --- | --- | --- |
| C=CCNc1nc(NCC=C)nc(N2CCN(CC3c4ccccc4CCc4ccccc43)CC2)n1 | 1832 | 29.7 | 464 | 17.6 | 24.5 | 84% | 121% | 63 |  |  |  | Viability (Cricetinae gen. sp. [5]): 70% |
| C=CCNc1nc(NCC=C)nc(N2CCC(NCC3c4ccccc4N(C)S(=O)(=O)c4cc(Cl)ccc43)CC2)n1 (stereo not given) | 9570 | 39.8 | 2804 | 22.8 | 24.1 | 91% | 92% |  | 173% | 147 |  | T/C (P388 [10]): 177%; Of viability (DC3F/AD [11]): 77% |
| C=CCNc1nc(NCC=C)nc(N2CCC(NCC(c3ccccc3)S(=O)(=O)c3ccccc3)CC2)n1 (stereo not given) | 817 | 41.9 | 139 | 21.2 | 29 | 107% | 115% |  |  |  | 92% | Fold reversion (KB [14]): 277 |
| C=CCNc1nc(Cl)nc(N2CCC(NCC3c4ccccc4CCc4ccccc43)CC2)n1 | 2205 | 33.8 | 850 | 21.6 | 27.5 | 96% | 63% |  |  |  | 96% | Fold reversion (KB [14]): 236 |
| C=CCNc1nc(NCC)nc(N2CCC(NCC3c4ccccc4COc4ccccc43)CC2)n1 (stereo not given) | 2630 | 38.8 |  | 18 | 21.8 | 76% | 101% |  | 180% | 229 | 86% | Fold reversion (Cricetinae gen. sp. [16]): 1327; T/C (P388 [10]): 196% |
| C=CCNc1nc(NCC=C)nc(NCCN2CCN(C3c4ccccc4CCc4ccccc43)CC2)n1 | <25 | 26.2 |  | 10.2 | 10.5 |  |  | <25 |  |  |  |  |
| C=CCNc1nc(NCC=C)nc(N2CCN(C(c3ccc(F)cc3)c3ccc(F)cc3)CC2)n1.CS(=O)(=O)O | 235 |  | 112 | 7.3 | 17.9 |  |  |  |  |  | 63% | Viability (DC3F/AD [17]): 65% |
| COc1ccc(CCN(C)CCCC(C#N)(c2ccc(OC)c(OC)c2)C(C)C)cc1OC (stereo not given) | 34 | 13.4 |  | 2.6 | 7.5 | 43% | 75% | 26 |  |  | 39% | Fold reversion (DC3F/AD [18]): 3 |
| C=CCNc1nc(NCC=C)nc(N2CCC(NCC3c4ccccc4COc4ccccc43)CC2)n1 (stereo not given) | 5344 | 53.7 | 1932 | 25.5 | 25.3 | 82% | 106% | 274 |  |  | 78% | T/C (P388 [19]): 196%; T/C (P388 [20]): 191% |
| C=CCNc1nc(NCCC)nc(N2CCC(NCC3c4ccccc4CCc4ccccc43)CC2)n1 | 4455 |  | 2753 | 27.3 | 24.9 | 85% | 55% |  | 176% | 221 | 42% | T/C (P388 [10]): 179%; Increase (KB [21]): 51.3 |
| C=CCN(CC=C)c1nc(N(CC=C)CC=C)nc(N2CCC(NCC(c3ccccc3)c3ccccc3)CC2)n1 | 1 |  | 1 |  |  | 74% | 78% |  |  |  | 65% | Fold reversion (KB [14]): 1 |
| C=CCNc1nc(NCC=C)nc(N2CCC(NC(c3ccccc3)c3ccccc3)CC2)n1 | 1828 |  | 905 | 25.9 | 40 |  |  |  |  |  | 61% | Viability (DC3F/AD [17]): 75% |
| C=CCNc1nc(NCC=C)nc(N2CCN(C3c4ccccc4CCc4ccccc43)CC2)n1 | 455 | 11.2 | 309 | 16.9 | 19.3 | 92% | 108% | 36 |  |  | 87% |  |
| C=CCNc1nc(NCCC)nc(N2CCC(NCC(c3ccccc3)c3ccccc3)CC2)n1 | 2356 | 51.5 | 965 | 26 | 34.2 | 77% | 93% |  | 177% | 236 | 66% | T/C (P388/VCR [22]): 167%; T/C (P388 [10]): 176%; T/C (P388/VCR [23]): 163% |
| C=CCNc1nc(NC)nc(N2CCC(NCC3c4ccccc4COc4ccccc43)CC2)n1 (stereo not given) | 2203 | 35 | 600 | 16.8 | 21.5 | 54% | 107% |  | 163% | 183 | 75% | T/C (P388/VCR [22]): 170%; T/C (P388 [10]): 181% |
| C=CCNc1nc(NCC=C)nc(N2CCN(NCC3c4ccccc4CCc4ccccc43)CC2)n1 | 1159 | 22.8 | 329 | 21.1 | 28.2 | 87% | 96% |  |  |  | 81% | Fold reversion (KB [14]): 93 |
| C=CCNc1nc(NCC=C)nc(N2CCC(NCC(c3ccc(F)cc3)c3ccc(F)cc3)CC2)n1 | 2564 | 56.5 |  | 26.1 | 35.6 | 78% | 75% |  | 157% | 168 | 62% | T/C (P388/VCR [24]): 176%; T/C (P388/VCR [25]): 185%; T/C (P388 [19]): 168%; Fold reversion (DC3F/AD [18]): 918 |
| C=CCNc1nc(NCC=C)nc(NCC(O)CN2CCN(C3c4ccccc4CCc4ccccc43)CC2)n1 (stereo not given) | <25 | 29.2 | <25 | 24.3 | 27.6 |  |  | <25 |  |  |  |  |

Source: ChEMBL document CHEMBL1126298, “New triazine derivatives as potent modulators of multidrug resistance” (1992)
